How the values were obtained:
Rattus norvegicus [1] = assay: Percentage of control was measured on rat liver cathepsin B by a single oral dose of 50 mg/kg; type: functional
Summary of the method: (§1)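 Rats dosed once by gavage with compound suspended in CMC; livers taken 4-5 h postdose, frozen, homogenized and centrifuged; supernatant cathepsin B activity read with Z-Arg-Arg-NMec at pH 6.0, 37 °C, 30 min, quenched with chloroacetate/acetate pH 4.3; specific activity given as % of vehicle control, two dilutions in triplicate, 4-5 animals per group.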

Cathepsin B (Bos taurus) = Cathepsin B (Bos taurus) (UniProt P07688); assay: Rate of cathepsin B inactivation in vitro in bovine spleen; type: tissue-based
Summary of the method: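 Purified bovine spleen cathepsin B; continuous fluorometric assay in 0.1 M potassium phosphate, 1.25 mM EDTA, 1 mM dithiothreitol, pH 6.0, 25 °C; second-order inactivation rate constant k/K (M-1 s-1) determined.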

Rattus norvegicus [2] = assay: Percentage of control was measured on rat liver cathepsin B by a single intraperitoneal dose.(dose =10 mg/kg); type: functional
Summary of the method: (§2)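 Female Lewis rats, single intraperitoneal dose as CMC suspension; livers removed 4-5 h postdose, frozen homogenate supernatant assayed fluorimetrically with Z-Arg-Arg-NMec in 0.1 M KH2PO4 pH 6.0, 1 mM EDTA, 1 mM DTT, 37 °C 30 min; protein-normalized activity as % of CMC control; two dilutions in triplicate per animal, 4-5 animals per group.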

Rattus norvegicus [3] = assay: Percentage of control was measured on rat liver cathepsin B by a single oral dose.(dose =50 mg/kg); type: functional; summary of the method: as §1
Rattus norvegicus [4] = assay: Percentage of control was measured on rat liver cathepsin B by a single intraperitoneal dose of 10 mg/kg; type: functional; summary of the method: as §2
Rattus norvegicus [5] = assay: Percentage of control was measured on rat liver cathepsin B by a single oral dose.(dose =100 mg/kg); type: functional; summary of the method: as §1
Rattus norvegicus [6] = assay: Percentage of control was measured on rat liver cathepsin B by a single intraperitoneal dose.(dose =100 mg/kg); type: functional; summary of the method: as §2
[7] = Half-life measured in rat plasma
Rattus norvegicus [8] = assay: Percent inhibition was measured on rat heart cathepsin B by a single subcutaneous dose of 20 mg/kg
Rattus norvegicus [9] = assay: ED50 value was determined for rat skeletal muscle at 20h postdose by subcutaneous administration; type: functional; conditions: Muscle tissue, sc
Summary of the method: (§3)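 Female Lewis rats (150-200 g, usually four per group), single subcutaneous dose suspended in CMC; heart, liver or skeletal muscle harvested 20 h postdose, frozen in liquid nitrogen, homogenized, clarified at 15000g. Cathepsin B measured as Z-Arg-Arg-NMec (20 μM solution) hydrolysis, pH 6.0, 37 °C 30 min, fluorescence ex 340/em 460; specific activity as % of vehicle control; ED50 from dose-response.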

Rattus norvegicus [10] = assay: ED50 value was determined for rat heart at 20h postdose by subcutaneous administration; type: functional; conditions: sc; summary of the method: as §3
Rattus norvegicus [11] = assay: Percent inhibition was measured on rat pancreas cathepsin B by a single subcutaneous dose of 20 mg/kg
[12] = Half-life measured in in vitro Cathepsin B assay in human plasma; type: ADME, cell-free
Rattus norvegicus [13] = assay: Percent inhibition was measured on rat skeletal tissue cathepsin B by a single subcutaneous dose of 20 mg/kg
Rattus norvegicus [14] = assay: Percent inhibition was measured on rat liver cathepsin B by a single subcutaneous dose of 20 mg/kg
Rattus norvegicus [15] = assay: Percent inhibition was measured on rat spleen cathepsin B by a single subcutaneous dose of 20 mg/kg
Rattus norvegicus [16] = assay: ED50 value was determined for rat liver at 20h postdose by subcutaneous administration; type: functional; conditions: sc; summary of the method: as §3

Compound | k/K (Cathepsin B (Bos taurus)) | Control (Rattus norvegicus [1]) | Control (Rattus norvegicus [3]) | also measured
CC(NC(=O)[C@H](Cc1ccccc1)NC(=O)OCc1ccccc1)C(=O)CF (some centres not stated) | 21000 M⁻¹ s⁻¹ | 7% |  | 
COc1ccc(C[C@H](NC(=O)OCc2ccccc2)C(=O)N[C@@H](CCCCN)C(=O)COC(=O)c2c(C)cc(C)cc2C)cc1.O=C(O)C(F)(F)F | 170000 M⁻¹ s⁻¹ | 30% |  | 
CC(C)C[C@H](NC(=O)[C@H]1O[C@@H]1C(=O)O)C(=O)NCCCCN=C(N)N [E-64] |  |  |  | Control (Rattus norvegicus [4]): 24%
Cc1cc(C)c(C(=O)OCC(=O)[C@@H](C)NC(=O)[C@H](Cc2ccccc2)NC(=O)c2ccc(C(=O)NS(=O)(=O)c3ccccc3)cc2)c(C)c1 | 2500 M⁻¹ s⁻¹ |  | 62% | Control (Rattus norvegicus [2]): 68%
COC(=O)CCC(=O)N[C@@H](Cc1ccccc1)C(=O)N[C@H](C)C(=O)COC(=O)c1c(C)cc(C)cc1C | 4000 M⁻¹ s⁻¹ |  | 50% | Control (Rattus norvegicus [2]): 38%
Cc1cc(C)c(C(=O)OCC(=O)CNC(=O)[C@H](Cc2ccccc2)NC(=O)CCC(=O)O)c(C)c1 | 700 M⁻¹ s⁻¹ | 49% |  | 

Further lines, with some results ahead:

k/K (Cathepsin B (Bos taurus)) | Compound | Control (Rattus norvegicus [1]) | Control (Rattus norvegicus [3]) | also measured
1000 M⁻¹ s⁻¹ | Cc1cc(C)c(C(=O)OCC(=O)[C@@H](C)NC(=O)[C@H](Cc2ccccc2)NC(=O)CCC(=O)O)c(C)c1 |  | 31% | Control (Rattus norvegicus [2]): 23%
14000 M⁻¹ s⁻¹ | Cc1cc(C)c(C(=O)OCC(=O)[C@@H](C)NC(=O)[C@H](Cc2ccccc2)NC(=O)OCc2ccccc2)c(C)c1 |  |  | Control (Rattus norvegicus [5]): 78%; Control (Rattus norvegicus [6]): 69%
230000 M⁻¹ s⁻¹ | Cc1cc(C)c(C(=O)OCC(=O)[C@H](CCCCN)NC(=O)[C@H](Cc2ccccc2)NC(=O)OCc2ccccc2)c(C)c1.Cl | 11% |  | Control (Rattus norvegicus [4]): 4%; half-life [7]: 1.6 h; Inhibition % (Rattus norvegicus [8]): 94%; ED50 (Rattus norvegicus [9]): 1 mg/kg; ED50 (Rattus norvegicus [10]): ~0.1 mg/kg; Inhibition % (Rattus norvegicus [11]): 96%; half-life [12]: > 33 h; Inhibition % (Rattus norvegicus [13]): 72%; Inhibition % (Rattus norvegicus [14]): 96%; Inhibition % (Rattus norvegicus [15]): 98%; ED50 (Rattus norvegicus [16]): 2.4 mg/kg
9900 M⁻¹ s⁻¹ | Cc1cc(C)c(C(=O)OCC(=O)CNC(=O)[C@H](Cc2ccccc2)NC(=O)OCc2ccccc2)c(C)c1 |  | 29% | 
63000 M⁻¹ s⁻¹ | Cc1c(C)c(C(=O)OCC(=O)[C@H](C)NC(=O)[C@H](Cc2ccccc2)NC(=O)OCc2ccccc2)c(C)c(C)c1C(=O)O | 79% |  | Control (Rattus norvegicus [4]): 53%

— ChEMBL document CHEMBL1127827, “In vivo inhibition of cathepsin B by peptidyl (acyloxy)methyl ketones” (J Med Chem, 1994)
